Four compounds from PMC7741178 (Bioorganic & medicinal chemistry, 2020) can be followed below.

What all share (format): cell-based
One data set deals with MT-4 cells. As to the kind of experiment: Cytotoxicity in MT-4 cells. The following applies: CC50 MT-4 cells / IC50 CD4 down-modulation.
The next data set has as its target human CD4 (CD4-YFP) (Homo sapiens, UniProt P01730). The data set is described as follows: CD4 down-modulation in CD4-YFP transfected CHO cells. The following applies: for CD4 down-modulation (in words): CD4-YFP CHO cells. The essentials:
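CHO cells stably expressing human CD4 fused at its C-terminus to YFP were exposed for 24 h at 37 °C to 1:5 serial dilutions of test compound. Cells were washed, fixed in 1% formaldehyde, and read at once by flow cytometry (488 nm laser). YFP MFI was expressed as % of matched untreated cells, after subtracting the background of non-transfected cells. IC50 is the 50% decrease in CD4. Mean ± SD, n = 3.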

A further data set concerns HIV-1 NL4.3 (X4). The data set is described as follows: HIV-1 NL4.3 replication in MT-4 cells. To be noted: HIV-1 NL4.3 in MT-4 cells. The method, boiled down: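 MT-4 cells at 3.75×10^5 cells/mL in RPMI 1640 with 10% FBS and 2 mM L-glutamine were preincubated 15 min with test compound. HIV-1 NL4.3 (30 pg/well) was then added and cells were kept at 37 °C. On day 4, viability was read by MTS/PES at 490 and 700 nm, giving the IC50 for viral replication. Mean ± SD, n = 2 or 3.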

`C=C1CN(S(=O)(=O)c2ccc(C)cc2)CCc2cc(CCCC)cc(n2)CCN(S(=O)(=O)c2ccc(C)cc2)C1.Cl` [Compound 3j, 13-Butyl-6-methylene-4,8-di(p-toluenesulfonyl)-4,8,15-triazabicyclo[9.3.1]pentadeca-1(15),11,13-triene]: the “therapeutic indices (CC50/IC50 for CD4)” value in the data set on MT-4 cells was “exceeding 100”. This compound also gave an IC50 on human CD4 (CD4-YFP) of 500 nM.

Consider `C=C1CN(S(=O)(=O)c2ccc(C)cc2)CCc2cc(CC(C)C)cc(n2)CCN(S(=O)(=O)c2ccc(C)cc2)C1.Cl` [Compound 3k, 13-Isobutyl-6-methylene-4,8-di(p-toluenesulfonyl)-4,8,15-triazabicyclo[9.3.1]pentadeca-1(15),11,13-triene], for which the “therapeutic indices (CC50/IC50 for CD4)” value in the data set with MT-4 cells was “exceeding 100”.

With `Cc1ccc(S(=O)(=O)N2CCc3cc(C(C)(C)C)cc(n3)CCN(S(=O)(=O)c3ccc(C)cc3)CC2)cc1` [Compound 16, 12-tert-Butyl-4,7-bis(p-toluenenesulfonyl)-4,7,14-triazabicyclo[8.3.1]tetradeca-1(14),1 0,12-triene], in the data set with HIV-1 NL4.3 (X4), the “anti-HIV activity (in words)” value is “no observable”. Further, the “CD4 down-modulation (in words)” value on human CD4 (CD4-YFP) is “no observable”.

As to `C=C1CN(S(=O)(=O)c2ccc(C)cc2)Cc2cccc3cc4cccc(c4nc23)CN(S(=O)(=O)c2ccc(C)cc2)C1` [Compound 23, 9-Methylene-7,11,19-7,11-bis(p-toluenesulfonyl)-triazatetracyclo[15.3.1.0^5,20.0^13,18]henicosa-1(21),2,4,13,15,17,19-heptaene], the “anti-HIV activity (in words)” value with HIV-1 NL4.3 (X4) is listed as “no observable”. Besides, the “CD4 down-modulation (in words)” value at human CD4 (CD4-YFP) was “no observable”.

What is called IC50 is the point on the concentration scale where inhibition reaches its midpoint. The low end stands for greater potency in that assay, the high end for weaker potency in that assay.
